HCV core dimer: blocks dimerization of HCV core protein | TR-FRET GST/Flag-core106 dimerization, 1536-well | inhibition, % at 5 µM | 300,000 compounds, 0.33% hits | AID 1899;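 active means inhibition above the mean of all tested compounds plus 3 SD, set per screening campaign, cut at about 45% in these data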
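Assay system – GST-tagged and Flag-tagged HCV core protein residues 1-106 · Quantity – core106 proteins, GST 13.5 nM and Flag 17 nM · Benchmarks – unlabelled core106 and no-GST-core106 wells · Read-out basis – percent inhibition of core106 dimerization signal · Detection – time-resolved FRET, ex 340 nm, em 617 and 671 nm · Schedule – 4 h at 22.5 °C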
ZTA counter: ZTA (EBV) inhibition in EBNA-1 counter-screen | P03206 | ZTA-DNA binding, fluorescence polarization | inhibition, % at 11 µM | 320,000 compounds, 0.15% hits; in the data active means inhibition above about 33%
EBV gp42 inh: inhibitors of Epstein-Barr virus glycoprotein 42 | Q1HVG2 | Fluorescence polarization binding assay, mP read-out | inhibition, % (tested at 21.74 µM) | 220,000 compounds, 0.42% hits | AID 1085; in the data active means inhibition above about 50%
Target sequence (Q1HVG2 whole entry, looked up): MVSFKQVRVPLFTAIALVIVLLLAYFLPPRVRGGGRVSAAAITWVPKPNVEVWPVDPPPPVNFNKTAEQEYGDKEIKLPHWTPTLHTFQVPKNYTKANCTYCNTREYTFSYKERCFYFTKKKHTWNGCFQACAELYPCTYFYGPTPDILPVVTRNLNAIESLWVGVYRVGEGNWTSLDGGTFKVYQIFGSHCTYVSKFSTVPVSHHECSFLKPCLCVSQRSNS
MEX-5 binding: C. elegans MEX-5 TCR-2 RNA binding activity | Q9XUB2 | MEX-5/FITC-TCR2 RNA binding, fluorescence polarization; stronger effect = lower value | activity score (negative = inhibition of binding), % at 10 µM | 300,000 compounds, 0.38% hits | AID 1832;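 active means inhibition past about -25% in most replicates, and total fluorescence under double the plate's negative control median, limit read from the data; inconclusive means replicates evenly split on the limit, or fluorescence at least double controls; inactive means too little inhibition in most replicates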
Target sequence (Q9XUB2 whole entry, looked up): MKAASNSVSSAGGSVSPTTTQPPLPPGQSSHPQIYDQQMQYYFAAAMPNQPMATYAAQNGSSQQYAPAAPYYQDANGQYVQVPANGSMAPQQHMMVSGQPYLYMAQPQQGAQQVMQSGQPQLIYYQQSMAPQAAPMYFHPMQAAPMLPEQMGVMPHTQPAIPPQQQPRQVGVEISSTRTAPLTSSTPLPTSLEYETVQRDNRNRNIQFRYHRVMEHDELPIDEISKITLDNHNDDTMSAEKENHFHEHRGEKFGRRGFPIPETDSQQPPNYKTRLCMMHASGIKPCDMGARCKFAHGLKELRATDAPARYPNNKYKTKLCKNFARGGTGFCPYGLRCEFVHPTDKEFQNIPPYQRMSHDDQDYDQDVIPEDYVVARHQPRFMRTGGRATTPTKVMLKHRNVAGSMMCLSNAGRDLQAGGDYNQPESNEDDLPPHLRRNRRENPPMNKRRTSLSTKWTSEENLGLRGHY
EBNA-1 inh: blocks EBNA-1 binding to DNA; inhibition, % at 14.8 µM; EBNA-1 DNA binding, fluorescence polarization; 300,000 compounds, 0.34% hits; in the data active means inhibition above about 28%
HCV NS3 hel inh: HCV NS3 helicase inhibition; inhibition, % at 10.9 µM; NS3 helicase DNA unwinding, Cy5 molecular beacon fluorescence; 290,000 compounds, 0.56% hits;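 active means inhibition above the mean of all tested compounds plus 3 SD, set per campaign, cut at about 35% in these data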
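Measured by: Cy5 fluorescence, 0 and 60 min reads / Assay system: NS3 helicase fragment of HCV / Control set: low DMSO, high thioflavine S at 110 µM / Times: 1 h reaction at 25 °C, ATP-initiated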
Large screens that a line does not name were inactive. Most compounds without a hit are left out; they make up all but 1.7% or so of the library.

COc1ccccc1C(=O)NCC(=O)N1CCN(c2ncccn2)CC1	none (no result: HCV core dimer, EBV gp42 inh, MEX-5 binding, EBNA-1 inh, HCV NS3 hel inh)
COc1ccc(NC(=O)CN(C)C(=O)c2cc3c(s2)CCC3)cc1	HCV core dimer 70 (no result: EBV gp42 inh, HCV NS3 hel inh)
COC(=O)c1cc2c(-c3ccccc3)cc3ccccn3c-2c1C(=O)OC	EBV gp42 inh 61.1
Cc1cc(C)cc(NS(=O)(=O)c2c(C)[nH]c(=O)[nH]c2=O)c1	none (no result: HCV core dimer, ZTA counter, EBV gp42 inh, EBNA-1 inh)
COC(=O)C1CN(C(=O)COc2cccc(C)c2C)c2ccccc2O1 (stereo unspecified)	none (no result: EBV gp42 inh)
N#Cc1c(NC(=O)CSc2nnc(-c3ccco3)n2-c2ccccc2)sc2c1CCC2	HCV core dimer 64
COc1ccc(N2C(=O)[C@@H]3[C@H](C2=O)[C@H](C(=O)c2ccc(OC(C)=O)cc2)N2N=CC=C[C@@H]32)cc1	HCV core dimer 46.1
O=C(NCC1CCCO1)c1cc([N+](=O)[O-])ccc1N1CCC(Cc2ccccc2)CC1 (stereo unspecified)	none (no result: HCV core dimer, EBV gp42 inh, MEX-5 binding, EBNA-1 inh, HCV NS3 hel inh)
CCCCC1=CC2=CC(=O)C(C)(O)C(=O)C2=CO1 (stereo unspecified)	MEX-5 binding inconclusive (no result: EBV gp42 inh, HCV NS3 hel inh)
COc1cc(/C=C2\SC(=O)N(c3cccc(Cl)c3)C2=O)cc([N+](=O)[O-])c1O	EBV gp42 inh 87 (no result: HCV core dimer, ZTA counter, MEX-5 binding, EBNA-1 inh)
C#CCOCCOCCOCCNc1nc(N2CCN(C(=O)[C@H]([C@@H](C)CC)n3cc([C@@H](N)Cc4ccc(O)cc4)nn3)CC2)nc(N2CCN(C(=O)[C@H](Cc3cc4ccccc4[nH]3)n3cc([C@@H](N)C(C)CC)nn3)CC2)n1 (stereo partly specified)	none
CCOc1ccc(C(=O)COC(=O)c2nn(CC)c(=O)c3ccccc23)cc1	none (no result: HCV core dimer, EBV gp42 inh, MEX-5 binding, EBNA-1 inh, HCV NS3 hel inh)
Nc1cc(=O)[nH]c(SCC(=O)N2N=C(c3ccc(Cl)cc3)CC2c2ccco2)n1 (stereo unspecified)	HCV core dimer 49
O=C(/C=C\c1ccc2c(c1)OCO2)Nc1c2c(nn1-c1ccc(Cl)cc1)CSC2	HCV core dimer 47
CC(C)N(C(=O)C[n+]1ccc(/C=N/O)cc1)C(C)C	EBV gp42 inh 77
COC(=O)c1cc(S(=O)(=O)N(Cc2ccccc2)C(C)(C)C)c[nH]1	none (no result: EBV gp42 inh)
CCCCSCCCNC(=O)Nc1ccc(CC)cc1	none
O=C(Nc1ccccc1N1CCCCC1)c1ccc(-c2cccc(Cl)c2)o1	none
CC(C)(C)OC(=O)N[C@@H](Cc1ccccc1)c1nnc(SCC(N)=O)o1	none
O=C(O)CN1C(=O)/C(=C/c2ccccc2Cl)Oc2ccccc21	none (no result: EBV gp42 inh)
CCC(C)NC(=O)Cc1c(C)c2cc3c(cc2oc1=O)OC(C)(C)CC3 (stereo unspecified)	none (no result: EBV gp42 inh)
CCOc1ccc(C2CC(c3c(O)c4ccccc4oc3=O)=NN2c2ccccc2)cc1OC (stereo unspecified)	EBV gp42 inh 141.2, MEX-5 binding inconclusive
CCOc1ccc(NC(=O)CN(C)C(=O)CCCOc2ccc(Cl)c(C)c2)cc1OCC	none (no result: EBV gp42 inh)
N#C/C(=C\c1ccc([N+](=O)[O-])o1)C(=O)Nc1ccc(F)cc1	ZTA counter 79, EBNA-1 inh 37, HCV NS3 hel inh 43
COc1cc2c(cc1NC(=O)CSc1ccccc1)oc1ccccc12	ZTA counter 33
Cc1ccc2cc(C=C(C#N)C#N)c(N3CCCCC3)nc2c1	EBV gp42 inh 117.4
Oc1c(Br)cc(/C=N/Nc2ccc(Cl)nn2)cc1Br	none (no result: EBV gp42 inh)
COc1ccc(-n2c(C)cc(/C=C3\SC(=S)N(Cc4ccco4)C3=O)c2C)cc1	EBV gp42 inh 80, MEX-5 binding -28
CC[C@H](C)/C=C(C)/C=C/C(=O)Cc1cc(O)c(C)c(O)c1C=O	HCV core dimer 67 (no result: HCV NS3 hel inh)
CC1(OC(=O)C2CCCC2)C(=O)C=C2C=C3CCCN3C=C2C1=O (stereo unspecified)	none (no result: EBV gp42 inh, HCV NS3 hel inh)
Nc1nc(SCc2ccc(Cl)cc2Cl)nc2nc3c(cc12)CCCC3	EBNA-1 inh 29
CCOC(=O)C1(Cc2cccc(OC)c2)CCN(C/C=C/c2ccc(OC)cc2)CC1	none
CC1(O)C(=O)C=C2C=C(C3CC3)OC=C2C1=O (stereo unspecified)	MEX-5 binding -60 (no result: EBV gp42 inh, HCV NS3 hel inh)
CCN(CC)CCN1C2=C(C(=O)CC(C)(C)C2)C(c2cccc(F)c2)C2=C1CC(C)(C)CC2=O	EBV gp42 inh 140
Cc1cc(Cl)ccc1OCC(=O)Nc1ccccc1N1CCOCC1	none
C(=N\Nc1nc(-c2ccccc2)cs1)/c1ccco1	none
Cc1cccc(Nc2nn3c(=O)c4ccccc4nc3s2)c1	HCV core dimer 69
CC(C)CNc1nc(N)c([N+](=O)[O-])c(NCC2CCCO2)n1 (stereo unspecified)	none
COC(=O)CCC(=O)OC1(C)C(=O)C=C2C=C(C3CC3)N(c3ccc(CO)cc3)C=C2C1=O (stereo unspecified)	HCV core dimer 69, MEX-5 binding -36 (no result: EBV gp42 inh, HCV NS3 hel inh)
C/C(N)=C(/C#N)C(=O)CSc1nnc(Nc2ccccc2)s1	EBV gp42 inh 124
O=C(N/C(=C/c1ccc(Br)cc1)C(=O)N1CCCCC1)c1ccccc1F	none (no result: EBV gp42 inh)
O=C(C1=C(O)C(=O)N(Cc2ccco2)C1c1cccc(O)c1)c1ccco1 (stereo unspecified)	none (no result: EBV gp42 inh)
COc1ccc(CCNc2nc(-c3cccnc3)cs2)cc1OC	EBV gp42 inh 138
CCOc1cccc(=O)c2c(C)n(C)c(C)c12	none
N#CC1(C#N)CC(C=O)=C(N)C1(C#N)CC(=O)C12CC3CC(CC(C3)C1)C2 (stereo unspecified)	EBV gp42 inh 142
Cc1cccc2c(N=NC(=O)c3ccc(NS(=O)(=O)c4cccs4)cc3)c(O)[nH]c12	none (no result: HCV core dimer, EBV gp42 inh, MEX-5 binding, EBNA-1 inh, HCV NS3 hel inh)
CCCc1cc(=O)[nH]c(SCC(=O)N2N=C(c3ccc(Cl)cc3)CC2c2ccco2)n1 (stereo unspecified)	none
CC(=O)n1c(C=Nc2ccc(Cl)cc2)c(O)c2ccccc21	EBV gp42 inh 124.7, MEX-5 binding inconclusive
O=c1c(-c2cc3ccccc3o2)[n+]([O-])c2ccccc2n1OCc1ccccn1	none
COC(=O)COc1ccc2c(=O)c(-c3ccccc3OC)coc2c1	none
NC(=O)c1c(NC(=O)CSc2nnc(-c3ccco3)n2-c2ccccc2)sc2c1CCC2	HCV core dimer 72, EBV gp42 inh 67
CC(C)c1ccc(NC2=CC(=O)CC(C)(C)C2)cc1	none (no result: EBV gp42 inh)
COc1ccc2cc(/C=C3\SC(=S)NC3=O)c(N3CCOCC3)nc2c1	MEX-5 binding -26
CCOC(=O)c1sc(NC(=O)C(C)(C)C)cc1C	none
CC(=O)c1sc(NC(=O)CCNC(=O)c2ccco2)nc1-c1ccccc1	none (no result: EBV gp42 inh)
C#CCOCCOCCOCCNc1nc(N2CCN(C(=O)CCCCCCCCCCNC(=O)[C@H]([C@@H](C)CC)n3cc(CCCCN=C(N)N)nn3)CC2)nc(N2CCN(C(=O)CCCCCCCCCCNC(=O)[C@H](CCCCN)n3cc(C[C@@H](C)CC)nn3)CC2)n1	ZTA counter 126 (no result: EBV gp42 inh, MEX-5 binding, HCV NS3 hel inh)
CCCC(C)NC(=O)COC(=O)c1cccc(NS(C)(=O)=O)c1 (stereo unspecified)	none
COc1ccccc1CNC(=O)CN1C(=O)NC2(CCCC2)C1=O	none (no result: HCV core dimer, EBV gp42 inh, MEX-5 binding, EBNA-1 inh, HCV NS3 hel inh)

Screens deposited in PubChem BioAssay by several laboratories.
